Measurements from ChEMBL document CHEMBL4334488 (J Med Chem, 2019).

How the values were obtained:
[1] = biological target: T1, Histamine H3 receptor (Homo sapiens, UniProt Q9Y5N1); assay: Displacement of 3 nM [3H]Nalpha-methylhistamine from human H3R expressed in Sf9 cell membranes co-expressing Gia2 and beta1gamma2 by competition binding assay
Procedure, shortened: (§1)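 Competition binding on Sf9 membranes in 100 μL with 0.2% BSA. Membrane protein: 5−25 μg (H4R), 24−35 μg (H3R), 15 μg (H2R), 23 μg (H1R). Normalized total binding was plotted against log competitor. Two to four independent experiments, each in triplicate.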

[2] = biological target: T1, Histamine H3 receptor; assay: Displacement of 2 nM [3H]UR-PI294 from human H3R expressed in Sf9 cell membranes co-expressing Gia2 and beta1gamma2 by competition binding assay
Procedure, shortened: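 Competition binding on Sf9 membranes in 100 μL with 0.2% BSA. Membrane protein: 5−25 μg (H4R), 24−35 μg (H3R), 15 μg (H2R), 23 μg (H1R). […] Normalized total binding was plotted against log competitor. Two to four independent experiments, each in triplicate.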

[3] = Chemical stability in PBS buffer at pH 7.4 at 200 uM at 23 degC measured over 24 hrs by RP-HPLC analysis; type: physicochemical; settings: pH 7.4, 24 h
Procedure, shortened: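 Compounds diluted to 200 μM in PBS pH 7.4 from a 10 mM DMSO stock, incubated at 23 °C for 24 h, and analysed by RP-HPLC with detection at 220 nm.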

[4] = biological target: Histamine H1 receptor (Homo sapiens, UniProt P35367); assay: Displacement of 5 nM [3H-pyrilamine from human H1R expressed in Sf9 cell membranes co-expressing RGS4 by competition binding assay; procedure, shortened: as §1
Chain of Histamine H1 receptor (P35367 whole entry, looked up): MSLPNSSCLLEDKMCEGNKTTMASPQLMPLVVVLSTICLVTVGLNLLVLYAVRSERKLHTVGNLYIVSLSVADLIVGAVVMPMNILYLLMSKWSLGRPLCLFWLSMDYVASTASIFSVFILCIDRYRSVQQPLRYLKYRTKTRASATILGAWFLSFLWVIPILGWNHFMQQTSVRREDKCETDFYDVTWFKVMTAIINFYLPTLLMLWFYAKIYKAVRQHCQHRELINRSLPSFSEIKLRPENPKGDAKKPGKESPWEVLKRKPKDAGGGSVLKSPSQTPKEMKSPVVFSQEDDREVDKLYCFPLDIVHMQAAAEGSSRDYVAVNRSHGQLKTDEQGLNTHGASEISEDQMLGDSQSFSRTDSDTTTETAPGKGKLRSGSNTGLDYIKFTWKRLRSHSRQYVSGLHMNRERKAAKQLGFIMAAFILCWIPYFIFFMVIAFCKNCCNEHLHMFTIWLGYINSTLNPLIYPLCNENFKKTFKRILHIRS

[5] = biological target: T2, Histamine H4 receptor (Homo sapiens, UniProt Q9H3N8); assay: Displacement of 40 nM [3H]-histamine from human H4R expressed in Sf9 cell membranes co-expressing Gia2 and beta1gamma2 by competition binding assay; procedure, shortened: as §1
T2 sequence (Q9H3N8 whole entry): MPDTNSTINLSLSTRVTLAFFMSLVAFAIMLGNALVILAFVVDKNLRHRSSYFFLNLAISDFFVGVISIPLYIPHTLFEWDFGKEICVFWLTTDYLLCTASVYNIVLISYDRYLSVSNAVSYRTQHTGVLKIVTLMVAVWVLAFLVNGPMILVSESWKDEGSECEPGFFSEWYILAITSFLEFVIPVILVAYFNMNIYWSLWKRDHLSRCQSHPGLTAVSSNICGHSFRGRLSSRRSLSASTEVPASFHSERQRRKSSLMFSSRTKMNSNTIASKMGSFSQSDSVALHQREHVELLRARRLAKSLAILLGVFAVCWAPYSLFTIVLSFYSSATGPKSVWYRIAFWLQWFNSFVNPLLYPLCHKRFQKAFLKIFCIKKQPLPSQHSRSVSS

[6] = biological target: Histamine H2 receptor (Homo sapiens, UniProt P25021); assay: Displacement of 20 nM [3H]UR-DE257 from human H2R expressed in Sf9 cell membranes co-expressing GsalphaS by competition binding assay; procedure, shortened: as §1
Chain of Histamine H2 receptor (P25021 whole entry): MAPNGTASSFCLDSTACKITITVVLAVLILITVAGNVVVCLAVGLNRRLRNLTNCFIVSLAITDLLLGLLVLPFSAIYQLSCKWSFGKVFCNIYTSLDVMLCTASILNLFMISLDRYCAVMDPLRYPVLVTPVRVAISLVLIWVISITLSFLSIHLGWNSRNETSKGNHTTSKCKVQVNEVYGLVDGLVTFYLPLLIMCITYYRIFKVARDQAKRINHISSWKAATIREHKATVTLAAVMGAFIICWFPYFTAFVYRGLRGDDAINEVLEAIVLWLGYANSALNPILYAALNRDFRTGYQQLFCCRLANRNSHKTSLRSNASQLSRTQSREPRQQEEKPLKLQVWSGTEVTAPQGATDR

[7] = species: Homo sapiens; assay: Selectivity index, ratio of Ki for displacement of 2 nM [3H]UR-PI294 from human H3R expressed in Sf9 cell membranes co-expressing Gia2 and beta1gamma2 by competition binding assay to Ki for displacement of 40 nM [3H]-histamine from human H4R expressed in Sf9 cell membranes co-expressing Gia2 and beta1gamma2 by competition binding assay
[8] = species: Homo sapiens; assay: Selectivity index, ratio of Ki for [3H]UR-DE257 from human H2R expressed in Sf9 cell membranes co-expressing GsalphaS by competition binding assay to Ki for displacement of 40 nM [3H]-histamine from human H4R expressed in Sf9 cell membranes co-expressing Gia2 and beta1gamma2 by competition binding assay
[9] = biological target: Histamine H4 receptor (Rattus norvegicus) (UniProt Q91ZY1)
Chain of Histamine H4 receptor (Rattus norvegicus) (Q91ZY1 whole entry): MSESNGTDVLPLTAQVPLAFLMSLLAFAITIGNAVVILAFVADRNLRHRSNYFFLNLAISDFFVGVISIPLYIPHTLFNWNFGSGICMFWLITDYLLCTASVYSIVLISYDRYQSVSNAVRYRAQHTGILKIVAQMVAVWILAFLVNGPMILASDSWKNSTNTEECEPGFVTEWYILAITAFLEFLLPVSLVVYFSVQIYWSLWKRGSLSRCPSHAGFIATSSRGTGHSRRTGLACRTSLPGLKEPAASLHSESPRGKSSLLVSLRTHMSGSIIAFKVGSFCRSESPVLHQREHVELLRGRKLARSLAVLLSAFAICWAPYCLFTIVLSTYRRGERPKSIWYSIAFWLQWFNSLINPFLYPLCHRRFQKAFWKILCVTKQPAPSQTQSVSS

[10] = biological target: T2, Histamine H4 receptor; assay: Agonist activity at human H4R by [35S]-GTPgammaS-binding assay; type: functional
[11] = biological target: T3, Histamine H4 receptor (Mus musculus, UniProt Q91ZY2); assay: Agonist activity at mouse H4R by [35S]-GTPgammaS-binding assay; type: functional
T3 sequence (Q91ZY2 whole entry): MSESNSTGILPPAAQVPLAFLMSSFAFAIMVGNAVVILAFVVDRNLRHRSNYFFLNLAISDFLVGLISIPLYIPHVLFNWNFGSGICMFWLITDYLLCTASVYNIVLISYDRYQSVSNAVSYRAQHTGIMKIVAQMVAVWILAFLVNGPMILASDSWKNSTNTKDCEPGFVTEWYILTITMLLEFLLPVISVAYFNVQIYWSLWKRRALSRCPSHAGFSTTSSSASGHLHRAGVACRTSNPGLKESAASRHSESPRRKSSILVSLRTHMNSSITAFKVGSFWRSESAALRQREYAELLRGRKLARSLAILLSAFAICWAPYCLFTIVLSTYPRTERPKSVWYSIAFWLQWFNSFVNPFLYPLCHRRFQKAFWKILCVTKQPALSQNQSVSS

[12] = biological target: T2, Histamine H4 receptor; assay: Binding affinity to human H4R
[13] = Chemical stability in EtOH/H2O (70:30) at -20 degC measured over 11 months; type: physicochemical; settings: 8035.5 h
Procedure, shortened: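 Radioligand stored in EtOH/H2O 70:30 at −20 °C. Radiochemical purity was checked by HPLC with UV and radiometric detection after spiking with the unlabeled compound, 4 days after synthesis and again after 11 months.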

[14] = biological target: T2, Histamine H4 receptor
[15] = biological target: T4, Histamine H4 receptor (Mus musculus) (UniProt Q91ZY2)
T4 sequence (whole entry): T3 sequence (Q91ZY2 whole entry)

T1 sequence (Q9Y5N1 whole entry): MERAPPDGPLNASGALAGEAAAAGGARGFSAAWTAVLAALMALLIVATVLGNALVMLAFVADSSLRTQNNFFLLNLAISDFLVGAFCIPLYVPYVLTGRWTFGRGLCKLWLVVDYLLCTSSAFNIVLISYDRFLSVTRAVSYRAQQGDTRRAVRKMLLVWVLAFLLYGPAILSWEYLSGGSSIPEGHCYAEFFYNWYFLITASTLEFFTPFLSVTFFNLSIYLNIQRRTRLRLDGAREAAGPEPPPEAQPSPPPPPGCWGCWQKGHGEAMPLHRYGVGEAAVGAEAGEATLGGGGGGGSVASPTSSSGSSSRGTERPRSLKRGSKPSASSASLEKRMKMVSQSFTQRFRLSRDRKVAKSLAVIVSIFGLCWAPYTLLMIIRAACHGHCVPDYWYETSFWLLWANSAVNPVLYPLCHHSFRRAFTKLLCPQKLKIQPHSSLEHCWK

| Structure (SMILES) | Ki [1] [nM] | Ki [2] [nM] | Ki [4] [nM] | other results |
| --- | --- | --- | --- | --- |
| CC(C)(C)CNc1nccc(N2CCCN(C(=N)N)CC2)n1 | > 10000 | – | – | – |
| CN[C@@H]1CCN(c2ccnc(NCC(C)(C)C)n2)C1 | 27.5 | 27.5 | – | – |
| CC(C)(C)CNc1nccc(N2CC[C@@H](NC(=N)N)C2)n1.O=C(O)C(F)(F)F.O=C(O)C(F)(F)F | 1120 | – | > 10000 | Stability [3]: Stable |
| Cc1[nH]cnc1CSCCNc1ccnc(NCC(C)(C)C)n1 | > 10000 | – | > 1000 | – |
| CN1CCCN(c2ccnc(NCC(C)(C)C)n2)CC1.O=C(O)C(F)(F)F.O=C(O)C(F)(F)F | 2400 | – | > 10000 | Stability [3]: Stable |
| CC(C)(C)CNc1nccc(N2CCc3nc[nH]c3C2)n1.O=C(O)C(F)(F)F.O=C(O)C(F)(F)F | 3.31 | – | – | Stability [3]: Stable |
| CC(C)(C)CNc1nccc(NCCc2c[nH]cn2)n1 | – | 9.55 | – | Ki [5]: 204 nM |
| CN1CCN(c2ccnc(NCC(C)(C)C)n2)CC1 | 5500 | – | – | – |
| CC(C)(C)CNc1nccc(NCCCc2c[nH]cn2)n1 | – | 9.33 | – | – |
| CN(C)[C@@H]1CCN(c2ccnc(NCC(C)(C)C)n2)C1.O=C(O)C(F)(F)F.O=C(O)C(F)(F)F | – | – | > 10000 | Stability [3]: Stable |
| CC(C)(C)CNc1nccc(NCCN)n1 | 692 | – | > 1000 | – |
| CC(C)(C)CNc1nccc(N2CCNCC2)n1 | > 10000 | – | – | – |
| CC(C)(C)CNc1nccc(NC2CCNCC2)n1 | 3470 | 3470 | > 10000 | Ki [5]: 1910 nM; Ki [6]: > 10000 nM; Ratio Ki [7]: 1.6; Ratio Ki [8]: > 4.7 |
| CC(C)(C)CNc1nccc(NC2CCNC2)n1 (stereo not given) | 204 | 204 | > 10000 | – |
| N=C(NCc1ccc(Cl)cc1)SCCCc1c[nH]cn1 | – | – | – | pKb [9]: 6.28 |
| CC(C)(C)CNc1nccc(N2CCN(CCN)CC2)n1 | > 10000 | – | – | – |
| NC(=NCc1ccc(Cl)cc1)SCCCc1cnc[nH]1 [CLOBENPROPIT] | – | – | – | EC50 [10]: 22.4 nM; EC50 [11]: 851 nM |
| CC(C)(C)CNc1nccc(N2CCCNCC2)n1 | – | 537 | – | – |
| NC(=NCCc1ccc(I)cc1)SCCCc1cnc[nH]1 [IODOPHENPROPIT] | – | – | – | Ki [12]: 12.6 nM |
| O=C(O)C(F)(F)F.O=C(O)C(F)(F)F.[3H]C([3H])([3H])N(C)[C@@H]1CCN(c2ccnc(NCC(C)(C)C)n2)C1 | – | – | – | Stability [13]: Stable |
| CCC(=O)N[C@@H]1CCN(c2ccnc(NCC(C)(C)C)n2)C1 | 3020 | 3020 | – | – |
| CC(C)(C)CNc1nccc(NCCCN)n1 | 5620 | 5620 | > 10000 | – |
| CC(C)(C)CNc1nccc(N2CCN(C(=N)N)CC2)n1 | 6030 | – | > 1000 | – |
| CC(C)(C)CNc1nccc(N2CC[C@@H](N)C2)n1 | 13.8 | – | – | – |
| S=C(NC1CCCCC1)N1CCC(c2cnc[nH]2)CC1 | – | – | – | pKb [14]: 6.83; pKb [15]: 7.12; pKb [9]: 6.44 |
